Results on one compound are retold here after ChEMBL document CHEMBL1148968 (J Nat Prod, 2004).

Active and inactive are the calls of the source. The rule behind the calls is not given here. Some results are limits rather than exact numbers.

Data set [1] is described as follows: Inhibition of electron transport pathway in C57B1/6 mouse liver mitochondria. In kind it is functional.
Data set [2] is described as follows: Inhibition of african green monkey Vero cell proliferation/viability up to 100 uM after 48 hrs by MTT assay. Conditions: chlorocebus sabaeus, Vero cells. It is filed as cell-based. In short, it runs like this:
(§1)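 Cells grown in DMEM/F12 with 10% FBS and antibiotics, seeded at 3×10^4/well, incubated 24 h at 37 °C. Compound diluted in serum-free medium, tested at 10^-9 to 10^-4 M for 48 h under normoxia. MTT added to 0.25 mg/mL final for 4 h at 37 °C, then lysed in 0.04 N HCl/isopropanol, A570 read.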

The target in data set [3] is T1, Hypoxia inducible factors; HIF-1-alpha, HIF-2-alpha (Homo sapiens, UniProt Q16665+Q99814). Nature of the data set: Inhibition of hypoxia-induced HIF1 activation in human T47D cells carrying […] reporter gene measured by luciferase activity. In kind it is cell-based. In short, it runs like this:
(§2)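 T47D cells were transiently transfected with the pTK-HRE3-luc reporter (erythropoietin HRE). They were pretreated with compound for 30 min, then held 16 h at 1% O2/5% CO2/94% N2. Luciferase activity was reported as % inhibition versus the induced control. One representative experiment, run in quadruplicate, mean ± SE.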
Background: In a reporter assay the amount or activity of a reporter protein is the signal.

The test system of data set [4] is MCF7. Nature of the data set: Inhibition of human MCF7 cell proliferation/viability up to 100 uM after 48 hrs by MTT assay. It is filed as functional. In short, it runs like this:
as §1
(Formazan colour is commonly taken as a measure of viable cells.)

The species named for data set [5] is Mus musculus. Nature of the data set: Inhibition of C57B1/6 mouse liver mitochondrial activity in presence of succinate. In kind it is functional.
Data set [6] deals with MDA-MB-231. Nature of the data set: Inhibition of human MDA-MB-231 cell proliferation/viability up to 100 uM after 48 hrs by MTT assay. It is filed as functional. In a few lines: as §1
For data set [7], the system named is T47D. Nature of the data set: Reduction of human T47D cell colony formation under hypoxic condition at 1 uM by clonogenic survival assay. In kind it is functional. In a few lines:
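T47D cells seeded at 400 cells per 100 mm dish and allowed to adhere 4 h. Half the medium was replaced with serum-free medium containing compound. After a 30 min pretreatment, cells were held 24 h at 1% O2 (normoxic comparison run in parallel). Medium was then refreshed and cells grown 2–3 weeks under normoxia. Colonies were methanol-fixed and stained with crystal violet, and those over 50 cells counted.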

In data set [8] the target is T1, Hypoxia inducible factors; HIF-1-alpha, HIF-2-alpha. Nature of the data set: Inhibition of hypoxia-induced HIF1 activation in human T47D cells carrying […] reporter gene measured by luciferase activity at 1.78 uM. In kind it is cell-based. In short, it runs like this: as §2
Data set [9] concerns T47D. Put plainly: Inhibition of hypoxia-induced secreted VEGF protein level in human T47D cells at 1 uM by ELISA. It is filed as functional. In a few lines: (§3)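 T47D cells seeded at 3.56×10^5/well in DMEM/F12 with 10% FBS and grown 24 h. Half the medium was replaced with serum-free medium containing compound. After a 30 min pretreatment, cells were held 16 h at 1% O2. VEGF in conditioned medium was measured by human VEGF ELISA and normalized to viable cell count (hemocytometer). Triplicate, mean ± SE, ANOVA/Fisher's PLSD.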
A general note: An ELISA detects its analyte on a solid surface through an enzyme-linked reagent.

For data set [10], the system named is T47D. Put plainly: Blockade of HIF1alpha protein expression in hypoxia-induced human T47D cells at 1 uM under 30 mins in normoxic condition followed by 4 hrs in hypoxic condition. In kind it is functional, cell-based. In a few lines: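 T47D nuclear HIF-1α (and HIF-1β) measured by Western blot of nuclear extracts. Exponentially grown cells were pretreated 30 min under normoxia (95% air), then held 4 h at 1% O2.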

Data set [11] has as its system T47D. Nature of the data set: Inhibition of human T47D cell proliferation/viability up to 100 uM after 48 hrs by MTT assay. It is filed as functional. In a few lines:
as §1

Data set [12] deals with T47D. Put plainly: Inhibition of hypoxia-induced secreted VEGF protein level in human T47D cells at 3 uM by ELISA. It is filed as functional. In a few lines:
as §3

Data set [13] has as its system SK-BR-3. Put plainly: Inhibition of human SK-BR-3 cell proliferation/viability at 100 uM after 48 hrs by MTT assay. In kind it is functional. As to conditions: SK-BR-3, 48 h. In short, it runs like this:
as §1

Broadly, the IC50 is the point on the concentration scale where inhibition reaches its midpoint. Broadly, the inhibition is the change of the read-out against control, counted positive when it falls. Usually EC50 stands for the midpoint of the concentration-response curve.

For `CC1=C[C@@H](O)C(C(C)CC[C@@H]2[C@@H](C)[C@]3(C)CC[C@@]2(C)O3)CC1` (some centres undefined) [LAURENDITERPENOL], the IC50 worked out at 800 nM in data set [1] and 400 nM in [3]. Further, the inhibition at 48 h in [2] was < 50%. Also, in data set [3], the EC50 was determined as 400 nM. The “inhibition (INH)” value in [4], in [6] and in [11] was <50% throughout. Also, the result in [5] was inactive. Besides, the inhibition at 1 µM was 50% in data set [7] and 55% in [9]. Moreover, the inhibition in [8] amounted to 88%. The outcome in data set [10] was Active. This compound also displayed an inhibition at 3 µM in data set [12] of 80%. Also, 100 µM produced 63% inhibition in data set [13].
